Test system: U2OS
Experiment: Multiplex assay against U2OS
Type: toxicity, cell-based
Conditions: human
Procedure, shortened: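 Live cells carried four stains from seeding: Hoechst33342, BioTracker Green Microtubule Cytoskeleton Dye, MitoTracker Red and Annexin V Alexa Fluor 680. They were imaged on a CQ1 microscope at 37°C and 5% CO2 after compound addition. Using CellPathfinder machine-learning gating, cells were split into Hoechst high-intensity objects or normal cells, normal cells into healthy, pyknosed or fragmented nuclei, and pyknosed cells into mitotic or apoptotic; tubulin, mitochondrial-mass and membrane-permeability phenotypes are per cents of healthy-nucleus cells.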

[1] = 12 h, 1 µM, compound concentration 1 uM, replicate 1
[2] = 12 h, 1 µM, compound concentration 1 uM, replicate 2
[3] = 12 h, 10 µM, compound concentration 10 uM, replicate 1
[4] = 12 h, 10 µM, compound concentration 10 uM, replicate 2
[5] = 24 h, 1 µM, compound concentration 1 uM, replicate 1
[6] = 24 h, 1 µM, compound concentration 1 uM, replicate 2
[7] = 24 h, 10 µM, compound concentration 10 uM, replicate 1
[8] = 24 h, 10 µM, compound concentration 10 uM, replicate 2

Compound: Cl.Cl.NC1(c2ccc(-c3nc4ccn5c(=O)[nH]nc5c4cc3-c3ccccc3)cc2)CCC1
- Population Apoptotic (%) [1]: 53%
- Population Fragmented Nuclei (%) [1]: 11%
- Population Healthy Nuclei (%) [1]: 81%
- Population Hoechst High Intensity Objects (%) [1]: 1%
- Population Membrane Permeable-Phenotype (%) [1]: 20%
- Population Mitochondria Different-Phenotype (%) [1]: 13%
- Population Mitotic Cells (%) [1]: 46%
- Population Normal (%) [1]: 98%
- Population Pyknosed Nuclei (%) [1]: 6%
- Population Tubulin-Different-Phenotype (%) [1]: 14%
- Total Cell Count [1]: 154
- Population Apoptotic (%) [2]: 50%
- Population Fragmented Nuclei (%) [2]: 17%
- Population Healthy Nuclei (%) [2]: 77%
- Population Hoechst High Intensity Objects (%) [2]: 12%
- Population Membrane Permeable-Phenotype (%) [2]: 10%
- Population Mitochondria Different-Phenotype (%) [2]: 17%
- Population Mitotic Cells (%) [2]: 50%
- Population Normal (%) [2]: 87%
- Population Pyknosed Nuclei (%) [2]: 4%
- Population Tubulin-Different-Phenotype (%) [2]: 19%
- Total Cell Count [2]: 116
- Population Apoptotic (%) [3]: 22%
- Population Fragmented Nuclei (%) [3]: 16%
- Population Healthy Nuclei (%) [3]: 40%
- Population Hoechst High Intensity Objects (%) [3]: 9%
- Population Membrane Permeable-Phenotype (%) [3]: 28%
- Population Mitochondria Different-Phenotype (%) [3]: 53%
- Population Mitotic Cells (%) [3]: 77%
- Population Normal (%) [3]: 90%
- Population Pyknosed Nuclei (%) [3]: 42%
- Population Tubulin-Different-Phenotype (%) [3]: 70%
- Total Cell Count [3]: 190
- Population Apoptotic (%) [4]: 11%
- Population Fragmented Nuclei (%) [4]: 26%
- Population Healthy Nuclei (%) [4]: 42%
- Population Hoechst High Intensity Objects (%) [4]: 16%
- Population Membrane Permeable-Phenotype (%) [4]: 16%
- Population Mitochondria Different-Phenotype (%) [4]: 51%
- Population Mitotic Cells (%) [4]: 88%
- Population Normal (%) [4]: 83%
- Population Pyknosed Nuclei (%) [4]: 31%
- Population Tubulin-Different-Phenotype (%) [4]: 66%
- Total Cell Count [4]: 160
- Population Apoptotic (%) [5]: 50%
- Population Fragmented Nuclei (%) [5]: 9%
- Population Healthy Nuclei (%) [5]: 85%
- Population Hoechst High Intensity Objects (%) [5]: 1%
- Population Membrane Permeable-Phenotype (%) [5]: 14%
- Population Mitochondria Different-Phenotype (%) [5]: 11%
- Population Mitotic Cells (%) [5]: 50%
- Population Normal (%) [5]: 98%
- Population Pyknosed Nuclei (%) [5]: 5%
- Population Tubulin-Different-Phenotype (%) [5]: 17%
- Total Cell Count [5]: 140
- Population Apoptotic (%) [6]: 16%
- Population Fragmented Nuclei (%) [6]: 14%
- Population Healthy Nuclei (%) [6]: 81%
- Population Hoechst High Intensity Objects (%) [6]: 8%
- Population Membrane Permeable-Phenotype (%) [6]: 10%
- Population Mitochondria Different-Phenotype (%) [6]: 21%
- Population Mitotic Cells (%) [6]: 83%
- Population Normal (%) [6]: 91%
- Population Pyknosed Nuclei (%) [6]: 3%
- Population Tubulin-Different-Phenotype (%) [6]: 19%
- Total Cell Count [6]: 103
- Population Apoptotic (%) [7]: 36%
- Population Fragmented Nuclei (%) [7]: 8%
- Population Healthy Nuclei (%) [7]: 27%
- Population Hoechst High Intensity Objects (%) [7]: 19%
- Population Membrane Permeable-Phenotype (%) [7]: 19%
- Population Mitochondria Different-Phenotype (%) [7]: 68%
- Population Mitotic Cells (%) [7]: 64%
- Population Normal (%) [7]: 80%
- Population Pyknosed Nuclei (%) [7]: 64%
- Population Tubulin-Different-Phenotype (%) [7]: 55%
- Total Cell Count [7]: 268
- Population Apoptotic (%) [8]: 29%
- Population Fragmented Nuclei (%) [8]: 18%
- Population Healthy Nuclei (%) [8]: 23%
- Population Hoechst High Intensity Objects (%) [8]: 21%
- Population Membrane Permeable-Phenotype (%) [8]: 11%
- Population Mitochondria Different-Phenotype (%) [8]: 57%
- Population Mitotic Cells (%) [8]: 70%
- Population Normal (%) [8]: 78%
- Population Pyknosed Nuclei (%) [8]: 58%
- Population Tubulin-Different-Phenotype (%) [8]: 48%
- Total Cell Count [8]: 181

Source: ChEMBL document CHEMBL4689842, “EUbOPEN Chemogenomics Library wave 1” (2021)
